ChEMBL document CHEMBL3612019, “Revisiting 1,3,4-Oxadiazol-2-ones: Utilization in the Development of ABHD6 Inhibitors” (Bioorg Med Chem, 2015)
pIC50: −log10 of the molar value. Activity calls are given as the source filed them. The calls are words filed in the database; no cut-off is given here.

Assays:
[1] = target: T1, Fatty-acid amide hydrolase 1 (Mus musculus) (UniProt O08914); experiment: Inhibition of FAAH in mouse whole brain membranes at 10 uM incubated for 1 hr by TAMRA-FP probe based competitive activity-based protein profiling assay; assay type: cell membranes; conditions: Membrane
T1 sequence (whole entry): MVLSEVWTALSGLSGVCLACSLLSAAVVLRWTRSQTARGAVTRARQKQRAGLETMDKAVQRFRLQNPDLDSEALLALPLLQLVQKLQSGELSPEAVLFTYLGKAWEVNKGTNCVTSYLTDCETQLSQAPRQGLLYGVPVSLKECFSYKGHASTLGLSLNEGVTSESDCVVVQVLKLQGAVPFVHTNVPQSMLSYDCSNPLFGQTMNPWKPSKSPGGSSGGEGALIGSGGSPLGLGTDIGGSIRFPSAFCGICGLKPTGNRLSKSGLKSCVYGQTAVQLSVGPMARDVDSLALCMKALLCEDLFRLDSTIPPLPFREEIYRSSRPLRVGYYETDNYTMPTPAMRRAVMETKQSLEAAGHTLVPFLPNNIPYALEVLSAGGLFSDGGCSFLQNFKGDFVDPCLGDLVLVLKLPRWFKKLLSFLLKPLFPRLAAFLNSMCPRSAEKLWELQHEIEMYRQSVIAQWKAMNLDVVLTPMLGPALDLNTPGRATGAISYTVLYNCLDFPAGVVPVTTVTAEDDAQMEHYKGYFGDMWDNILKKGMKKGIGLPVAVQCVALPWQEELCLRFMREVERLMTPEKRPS
In short: (§1)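 Competitive ABPP on mouse brain membranes (100 µg) treated 1 h with DMSO or inhibitor. TAMRA-FP labelling then ran 1 h at RT (final probe 2 µM). Reaction was quenched with gel loading buffer and proteins resolved by 10% SDS–PAGE for fluorescent band read-out. WWL70 located the ABHD6 band. Gels are representative of two experiments.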

[2] = target: T2, Lysophosphatidylserine lipase ABHD12 (Homo sapiens) (UniProt Q8N2K0); experiment: Inhibition of human ABHD12 expressed in HEK293 cells assessed as remaining enzyme activity at 1 uM pre-incubated for 10 mins before 2-AG substrate addition by HPLC method; assay type: cell-based
T2 sequence (whole entry): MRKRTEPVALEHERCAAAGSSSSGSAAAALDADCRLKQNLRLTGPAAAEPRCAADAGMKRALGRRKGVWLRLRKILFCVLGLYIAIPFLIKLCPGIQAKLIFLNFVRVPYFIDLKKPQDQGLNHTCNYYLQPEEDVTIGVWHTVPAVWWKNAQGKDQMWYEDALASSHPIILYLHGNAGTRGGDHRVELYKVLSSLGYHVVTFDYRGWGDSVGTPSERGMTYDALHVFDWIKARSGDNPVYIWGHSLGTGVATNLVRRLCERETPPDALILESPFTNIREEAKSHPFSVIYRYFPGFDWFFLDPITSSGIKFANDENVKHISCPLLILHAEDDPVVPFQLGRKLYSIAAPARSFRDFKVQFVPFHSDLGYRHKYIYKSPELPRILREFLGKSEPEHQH

[3] = target: T3, Fatty-acid amide hydrolase 1 (Homo sapiens) (UniProt O00519); experiment: Inhibition of human FAAH expressed in COS7 cell membranes at 10 uM pre-incubated for 10 mins before [3H]-AEA substrate addition by liquid scintillation counting; conditions: COS-7
T3 sequence (whole entry): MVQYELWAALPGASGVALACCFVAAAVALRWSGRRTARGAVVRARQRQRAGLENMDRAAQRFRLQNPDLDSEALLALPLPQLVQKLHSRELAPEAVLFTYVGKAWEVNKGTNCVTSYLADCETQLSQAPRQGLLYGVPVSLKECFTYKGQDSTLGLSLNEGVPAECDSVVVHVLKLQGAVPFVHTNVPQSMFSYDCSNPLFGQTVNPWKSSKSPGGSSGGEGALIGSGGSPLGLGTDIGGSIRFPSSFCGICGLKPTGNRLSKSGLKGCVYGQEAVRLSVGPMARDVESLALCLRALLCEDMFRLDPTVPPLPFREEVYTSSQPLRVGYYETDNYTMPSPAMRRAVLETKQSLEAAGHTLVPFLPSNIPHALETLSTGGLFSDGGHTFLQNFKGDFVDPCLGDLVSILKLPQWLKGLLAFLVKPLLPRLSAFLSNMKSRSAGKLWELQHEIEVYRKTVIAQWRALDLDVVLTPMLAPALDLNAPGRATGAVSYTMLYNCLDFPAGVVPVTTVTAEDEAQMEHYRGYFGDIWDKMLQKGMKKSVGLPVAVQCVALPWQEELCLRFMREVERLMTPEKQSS

[4] = target: T4, Monoglyceride lipase (Mus musculus) (UniProt O35678); experiment: Inhibition of MAGL in mouse whole brain membranes at 10 uM incubated for 1 hr by TAMRA-FP probe based competitive activity-based protein profiling assay; assay type: cell membranes; conditions: Membrane; in short: as §1
T4 sequence (whole entry): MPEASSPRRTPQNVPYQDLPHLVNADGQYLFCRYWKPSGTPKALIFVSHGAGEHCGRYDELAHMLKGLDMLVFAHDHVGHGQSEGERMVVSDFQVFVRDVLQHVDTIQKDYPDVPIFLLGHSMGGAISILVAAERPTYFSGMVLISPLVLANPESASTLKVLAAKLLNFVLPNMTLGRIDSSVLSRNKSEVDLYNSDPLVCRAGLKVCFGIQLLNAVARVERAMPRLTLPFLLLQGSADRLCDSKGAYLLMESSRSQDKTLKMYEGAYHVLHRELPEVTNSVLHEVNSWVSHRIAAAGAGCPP

[5] = target: T5, Monoacylglycerol lipase ABHD6 (Homo sapiens, UniProt Q9BV23); experiment: Inhibition of human ABHD6 expressed in HEK293 cells assessed as reduction in glycerol production from 1-AG hydrolysis pre-incubated for 30 mins before 1-AG substrate addition and measured 90 mins post substrate addition by fluorescence method; assay type: cell-based
T5 sequence (Q9BV23 whole entry): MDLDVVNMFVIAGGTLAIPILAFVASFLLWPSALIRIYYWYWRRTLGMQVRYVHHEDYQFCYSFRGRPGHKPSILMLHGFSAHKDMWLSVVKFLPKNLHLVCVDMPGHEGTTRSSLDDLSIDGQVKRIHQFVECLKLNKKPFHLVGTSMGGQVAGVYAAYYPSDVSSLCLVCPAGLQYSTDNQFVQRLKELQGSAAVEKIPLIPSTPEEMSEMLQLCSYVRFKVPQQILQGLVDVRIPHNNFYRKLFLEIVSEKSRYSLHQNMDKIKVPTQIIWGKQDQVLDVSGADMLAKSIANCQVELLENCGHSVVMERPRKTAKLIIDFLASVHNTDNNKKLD
In short: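 hABHD6-HEK293 lysates pretreated 30 min with DMSO or inhibitor, then given 1-AG (12.5 µM final). Glycerol release was followed kinetically by fluorescence (emission 590 nm). Blanks without lysate were subtracted. IC50 was taken at the 90 min time point by nonlinear fitting of dose–response curves.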

inhibition [1]	inhibition [2]	inhibition [3]	inhibition [4]	pIC50 [5]	Compound
Active	inactive	25%	Active	7.14	Nc1cccc(Cn2nc(Oc3ccccc3)oc2=O)c1
inactive	inactive	18%	inactive	6.67	COc1nn(Cc2cccc(N)c2)c(=O)o1
